# From ChEMBL document CHEMBL4043093, “2-Oxo-3, 4-dihydropyrimido[4, 5-d]pyrimidinyl derivatives as new irreversible pan fibroblast growth factor receptor (FGFR) inhibitors” (Eur J Med Chem, 2017)
# Columns and labels:
# [1] = test system: Receptor-type tyrosine-protein kinase FLT3 (Homo sapiens), P36888 [D835H]; test: Inhibition of human partial length FLT3 D835H mutant (V592 to Y969 residues) expressed in Escherichia coli BL21 assessed as residual activity at 1000 nM after 30 mins by Kinomescan method relative to control
# Method in brief: (§1)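 KINOMEscan binding panel of 456 kinases, with the test compound at a single concentration of 1 µM. Read-out is Percent Control.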
# [2] = target: BDNF/NT-3 growth factors receptor (Homo sapiens) (UniProt Q16620); test: Inhibition of wild-type human partial length TRKB (Q547 to G838 residues) expressed in HEK293 cells assessed as residual activity at 1000 nM after 30 mins by Kinomescan method relative to control; format: cell-based
# [3] = target: Phosphatidylinositol 4,5-bisphosphate 3-kinase catalytic subunit alpha isoform (Homo sapiens) (UniProt P42336); test: Inhibition of wild-type human partial length PIK3CA (R108 to N1068 residues) expressed in HEK293 cells assessed as residual activity at 1000 nM after 30 mins by Kinomescan method relative to control; format: cell-based
# [4] = target: Phosphatidylinositol 4,5-bisphosphate 3-kinase catalytic subunit beta isoform (Homo sapiens) (UniProt P42338); test: Inhibition of wild-type human partial length PIK3CB (P118 to S1070 residues) expressed in HEK293 cells assessed as residual activity at 1000 nM after 30 mins by Kinomescan method relative to control; format: cell-based
# [5] = target: ALK tyrosine kinase receptor (Homo sapiens) (UniProt Q9UM73); test: Inhibition of wild-type human partial length ALK (I1088 to E1409 residues) expressed in HEK293 cells assessed as residual activity at 1000 nM after 30 mins by Kinomescan method relative to control; format: cell-based
# [6] = target: Rho-associated protein kinase 1 (Homo sapiens) (UniProt Q13464); test: Inhibition of wild-type human partial length ROCK1 (M1 to R415 residues) expressed in HEK293 cells assessed as residual activity at 1000 nM after 30 mins by Kinomescan method relative to control; format: cell-based
# [7] = target: Serine/threonine-protein kinase Nek3 (Homo sapiens) (UniProt P51956); test: Inhibition of wild-type human full length NEK3 (M1 to R506 residues) expressed in HEK293 cells assessed as residual activity at 1000 nM after 30 mins by Kinomescan method relative to control; format: cell-based
# Method in brief: (§2)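 Single-concentration screen at 1 µM across a 456-kinase KINOMEscan panel. The read-out is Percent Control for each kinase.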
# [8] = target: Rhodopsin kinase GRK7 (Homo sapiens) (UniProt Q8WTQ7); test: Inhibition of wild-type human full length GRK7 (M1 to L553 residues) expressed in HEK293 cells assessed as residual activity at 1000 nM after 30 mins by Kinomescan method relative to control; format: cell-based; method in brief: as §2
# [9] = target: TGF-beta receptor type-1 (Homo sapiens) (UniProt P36897); test: Inhibition of wild-type human partial length TGFBR1 (D179 to M503 residues) expressed in Escherichia coli BL21 assessed as residual activity at 1000 nM after 30 mins by Kinomescan method relative to control
# [10] = target: MAP kinase-activated protein kinase 5 (Homo sapiens) (UniProt Q8IW41); test: Inhibition of wild-type human partial length MAPKAPK5 (M1 to D322 residues) expressed in HEK293 cells assessed as residual activity at 1000 nM after 30 mins by Kinomescan method relative to control; format: cell-based
# [11] = target: Tyrosine-protein kinase TXK (Homo sapiens) (UniProt P42681); test: Inhibition of wild-type human partial length TXK (L238 to W527 residues) expressed in Escherichia coli BL21 assessed as residual activity at 1000 nM after 30 mins by Kinomescan method relative to control
# [12] = target: Mitogen-activated protein kinase kinase kinase 19 (Homo sapiens) (UniProt Q56UN5); test: Inhibition of wild-type human partial length YSK4 (T1019 to H1328 residues) expressed in HEK293 cells assessed as residual activity at 1000 nM after 30 mins by Kinomescan method relative to control; format: cell-based
# [13] = target: Serine/threonine-protein kinase SBK1 (Homo sapiens) (UniProt Q52WX2); test: Inhibition of wild-type human partial length SBK1 (P23 to P348 residues) expressed in HEK293 cells assessed as residual activity at 1000 nM after 30 mins by Kinomescan method relative to control; format: cell-based
# [14] = target: Protein kinase C iota type (Homo sapiens) (UniProt P41743); test: Inhibition of wild-type human partial length PRKCI (H215 to V587 residues) expressed in HEK293 cells assessed as residual activity at 1000 nM after 30 mins by Kinomescan method relative to control; format: cell-based
# [15] = target: AP2-associated protein kinase 1 (Homo sapiens) (UniProt Q2M2I8); test: Inhibition of human wild-type AAK1 (G25 to L333 residues) expressed in Escherichia coli BL21 assessed as residual activity at 1000 nM after 30 mins by Kinomescan method relative to control
# Method in brief: (§3)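 Single-point screen at a fixed 1 µM, run within a 456-kinase DiscoveRx KINOMEscan panel. Each kinase's read-out is Percent Control, i.e. signal relative to a control without compound. Hits were scored by a Percent Control < 35 cut-off, and an S(35) selectivity score was calculated across the non-mutant kinases.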
# [16] = target: Uncharacterized serine/threonine-protein kinase SBK3 (Homo sapiens) (UniProt P0C264); test: Inhibition of wild-type human partial length SgK110 (L22 to R329 residues) expressed in Escherichia coli BL21 assessed as residual activity at 1000 nM after 30 mins by Kinomescan method relative to control
# [17] = target: Myotonin-protein kinase (Homo sapiens) (UniProt Q09013); test: Inhibition of wild-type human partial length DMPK (V47 to V415 residues) expressed in Escherichia coli BL21 assessed as residual activity at 1000 nM after 30 mins by Kinomescan method relative to control
# [18] = target: Serine/threonine-protein kinase WNK4 (Homo sapiens) (UniProt Q96J92); test: Inhibition of wild-type human partial length WNK4 (A31 to D461 residues) expressed in HEK293 cells assessed as residual activity at 1000 nM after 30 mins by Kinomescan method relative to control; format: cell-based
# [19] = target: Mitogen-activated protein kinase kinase kinase 5 (Homo sapiens) (UniProt Q99683); test: Inhibition of wild-type human partial length ASK1 (E648 to S964 residues) expressed in Escherichia coli BL21 assessed as residual activity at 1000 nM after 30 mins by Kinomescan method relative to control
# [20] = test system: Epidermal growth factor receptor (Homo sapiens), P00533 [G719C]; test: Inhibition of human partial length EGFR G719C mutant (R669 to V1011 residues) expressed in Escherichia coli BL21 assessed as residual activity at 1000 nM after 30 mins by Kinomescan method relative to control; method in brief: as §1
# [21] = test system: Phosphatidylinositol 4,5-bisphosphate 3-kinase catalytic subunit alpha isoform (Homo sapiens), P42336 [Q546K]; test: Inhibition of human partial length PIK3CA Q546K mutant (R108 to N1068 residues) expressed in HEK293 cells assessed as residual activity at 1000 nM after 30 mins by Kinomescan method relative to control; format: cell-based; method in brief: as §3
# Chain of Phosphatidylinositol 4,5-bisphosphate 3-kinase catalytic subunit alpha isoform (Homo sapiens), P42336 [Q546K] (P42336 whole entry Q546K, the tested form may be a part, canonical isoform): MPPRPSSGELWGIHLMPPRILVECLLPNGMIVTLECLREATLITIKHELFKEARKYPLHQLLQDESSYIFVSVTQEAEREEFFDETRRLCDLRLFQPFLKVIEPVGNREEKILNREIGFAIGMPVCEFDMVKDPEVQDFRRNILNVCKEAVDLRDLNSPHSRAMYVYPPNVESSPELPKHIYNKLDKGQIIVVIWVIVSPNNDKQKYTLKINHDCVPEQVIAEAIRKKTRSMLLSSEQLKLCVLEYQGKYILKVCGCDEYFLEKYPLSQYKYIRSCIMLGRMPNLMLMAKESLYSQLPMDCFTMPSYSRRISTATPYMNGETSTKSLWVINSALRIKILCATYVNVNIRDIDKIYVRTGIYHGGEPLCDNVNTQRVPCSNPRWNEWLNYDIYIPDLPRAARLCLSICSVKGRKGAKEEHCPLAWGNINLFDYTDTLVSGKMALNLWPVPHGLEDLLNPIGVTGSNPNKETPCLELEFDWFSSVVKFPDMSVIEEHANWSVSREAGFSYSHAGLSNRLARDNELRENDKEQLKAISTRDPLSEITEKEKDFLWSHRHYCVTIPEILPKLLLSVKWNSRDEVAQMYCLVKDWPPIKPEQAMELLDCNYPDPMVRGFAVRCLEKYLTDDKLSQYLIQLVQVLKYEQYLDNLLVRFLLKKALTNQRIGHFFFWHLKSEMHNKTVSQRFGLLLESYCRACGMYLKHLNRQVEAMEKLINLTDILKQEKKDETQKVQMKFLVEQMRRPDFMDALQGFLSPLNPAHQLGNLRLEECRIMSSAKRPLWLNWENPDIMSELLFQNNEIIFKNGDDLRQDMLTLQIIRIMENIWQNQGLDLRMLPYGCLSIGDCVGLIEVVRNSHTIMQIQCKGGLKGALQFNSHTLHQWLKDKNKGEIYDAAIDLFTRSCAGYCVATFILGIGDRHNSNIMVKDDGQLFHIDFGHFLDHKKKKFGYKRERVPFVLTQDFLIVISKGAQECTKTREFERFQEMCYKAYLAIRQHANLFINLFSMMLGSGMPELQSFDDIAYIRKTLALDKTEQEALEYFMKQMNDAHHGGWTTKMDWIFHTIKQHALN
# Chain of MAP kinase-activated protein kinase 5 (Homo sapiens) (Q8IW41 whole entry, the tested form may be a part): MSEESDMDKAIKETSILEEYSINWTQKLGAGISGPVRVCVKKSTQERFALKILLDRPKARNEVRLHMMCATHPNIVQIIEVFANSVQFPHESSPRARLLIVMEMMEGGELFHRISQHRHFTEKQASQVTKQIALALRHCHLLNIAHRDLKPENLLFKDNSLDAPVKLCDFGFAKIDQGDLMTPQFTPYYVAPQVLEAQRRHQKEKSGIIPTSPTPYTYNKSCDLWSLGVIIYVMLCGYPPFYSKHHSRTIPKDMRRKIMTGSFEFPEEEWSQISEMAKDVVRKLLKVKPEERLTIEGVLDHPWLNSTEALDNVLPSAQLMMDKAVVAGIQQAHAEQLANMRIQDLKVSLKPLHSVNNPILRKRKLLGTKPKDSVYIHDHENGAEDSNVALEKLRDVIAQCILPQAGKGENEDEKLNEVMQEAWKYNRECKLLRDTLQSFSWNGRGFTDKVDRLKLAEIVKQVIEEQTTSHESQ
# Chain of Mitogen-activated protein kinase kinase kinase 5 (Homo sapiens) (Q99683 whole entry, the tested form may be a part): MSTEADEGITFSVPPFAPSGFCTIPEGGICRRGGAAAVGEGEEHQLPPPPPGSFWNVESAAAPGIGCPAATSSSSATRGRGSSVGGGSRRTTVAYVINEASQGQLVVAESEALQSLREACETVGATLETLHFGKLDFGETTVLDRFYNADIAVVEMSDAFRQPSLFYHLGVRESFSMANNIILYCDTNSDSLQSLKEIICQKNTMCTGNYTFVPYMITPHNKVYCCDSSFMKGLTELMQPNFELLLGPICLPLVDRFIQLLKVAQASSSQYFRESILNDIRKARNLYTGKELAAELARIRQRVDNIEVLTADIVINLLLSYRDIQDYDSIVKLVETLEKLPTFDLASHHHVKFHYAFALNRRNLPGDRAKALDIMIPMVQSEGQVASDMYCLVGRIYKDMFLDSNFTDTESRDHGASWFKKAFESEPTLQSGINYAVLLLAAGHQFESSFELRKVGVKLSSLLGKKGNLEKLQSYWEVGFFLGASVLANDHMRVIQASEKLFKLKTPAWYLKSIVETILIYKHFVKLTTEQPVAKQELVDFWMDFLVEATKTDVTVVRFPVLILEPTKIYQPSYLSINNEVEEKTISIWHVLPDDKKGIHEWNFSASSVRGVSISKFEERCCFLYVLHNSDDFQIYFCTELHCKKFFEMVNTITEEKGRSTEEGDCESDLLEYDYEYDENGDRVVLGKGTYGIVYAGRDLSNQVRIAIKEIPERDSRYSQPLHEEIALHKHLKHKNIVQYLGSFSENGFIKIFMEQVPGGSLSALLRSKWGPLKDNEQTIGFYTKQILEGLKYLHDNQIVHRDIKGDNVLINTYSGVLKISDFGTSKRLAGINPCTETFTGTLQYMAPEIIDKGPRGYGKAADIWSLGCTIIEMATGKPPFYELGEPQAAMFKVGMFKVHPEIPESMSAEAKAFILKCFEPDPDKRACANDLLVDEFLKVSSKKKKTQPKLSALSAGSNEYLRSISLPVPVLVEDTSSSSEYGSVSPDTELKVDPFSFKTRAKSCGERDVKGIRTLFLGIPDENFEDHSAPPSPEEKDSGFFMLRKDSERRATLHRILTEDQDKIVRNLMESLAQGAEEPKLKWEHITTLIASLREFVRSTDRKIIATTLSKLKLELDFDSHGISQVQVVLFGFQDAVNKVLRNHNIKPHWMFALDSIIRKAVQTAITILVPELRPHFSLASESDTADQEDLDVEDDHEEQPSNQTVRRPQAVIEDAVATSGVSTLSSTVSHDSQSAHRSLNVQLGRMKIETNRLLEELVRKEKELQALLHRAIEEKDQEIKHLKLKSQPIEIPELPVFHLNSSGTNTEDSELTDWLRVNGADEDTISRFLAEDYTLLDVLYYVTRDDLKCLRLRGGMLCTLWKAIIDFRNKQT
# Chain of Serine/threonine-protein kinase SBK1 (Homo sapiens) (Q52WX2 whole entry, the tested form may be a part): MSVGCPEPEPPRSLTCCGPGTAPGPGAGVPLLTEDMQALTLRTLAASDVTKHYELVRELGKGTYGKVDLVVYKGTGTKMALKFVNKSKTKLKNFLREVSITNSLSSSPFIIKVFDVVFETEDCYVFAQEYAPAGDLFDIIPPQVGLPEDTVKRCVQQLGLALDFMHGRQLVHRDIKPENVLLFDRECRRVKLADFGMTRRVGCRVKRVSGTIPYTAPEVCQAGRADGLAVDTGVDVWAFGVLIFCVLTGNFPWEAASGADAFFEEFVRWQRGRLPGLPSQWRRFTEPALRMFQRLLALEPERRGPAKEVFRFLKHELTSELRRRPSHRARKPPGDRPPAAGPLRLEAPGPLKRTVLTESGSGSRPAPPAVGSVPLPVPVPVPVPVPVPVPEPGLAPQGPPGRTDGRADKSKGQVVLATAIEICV
# Chain of AP2-associated protein kinase 1 (Homo sapiens) (Q2M2I8 whole entry, looked up, the tested form may be a part): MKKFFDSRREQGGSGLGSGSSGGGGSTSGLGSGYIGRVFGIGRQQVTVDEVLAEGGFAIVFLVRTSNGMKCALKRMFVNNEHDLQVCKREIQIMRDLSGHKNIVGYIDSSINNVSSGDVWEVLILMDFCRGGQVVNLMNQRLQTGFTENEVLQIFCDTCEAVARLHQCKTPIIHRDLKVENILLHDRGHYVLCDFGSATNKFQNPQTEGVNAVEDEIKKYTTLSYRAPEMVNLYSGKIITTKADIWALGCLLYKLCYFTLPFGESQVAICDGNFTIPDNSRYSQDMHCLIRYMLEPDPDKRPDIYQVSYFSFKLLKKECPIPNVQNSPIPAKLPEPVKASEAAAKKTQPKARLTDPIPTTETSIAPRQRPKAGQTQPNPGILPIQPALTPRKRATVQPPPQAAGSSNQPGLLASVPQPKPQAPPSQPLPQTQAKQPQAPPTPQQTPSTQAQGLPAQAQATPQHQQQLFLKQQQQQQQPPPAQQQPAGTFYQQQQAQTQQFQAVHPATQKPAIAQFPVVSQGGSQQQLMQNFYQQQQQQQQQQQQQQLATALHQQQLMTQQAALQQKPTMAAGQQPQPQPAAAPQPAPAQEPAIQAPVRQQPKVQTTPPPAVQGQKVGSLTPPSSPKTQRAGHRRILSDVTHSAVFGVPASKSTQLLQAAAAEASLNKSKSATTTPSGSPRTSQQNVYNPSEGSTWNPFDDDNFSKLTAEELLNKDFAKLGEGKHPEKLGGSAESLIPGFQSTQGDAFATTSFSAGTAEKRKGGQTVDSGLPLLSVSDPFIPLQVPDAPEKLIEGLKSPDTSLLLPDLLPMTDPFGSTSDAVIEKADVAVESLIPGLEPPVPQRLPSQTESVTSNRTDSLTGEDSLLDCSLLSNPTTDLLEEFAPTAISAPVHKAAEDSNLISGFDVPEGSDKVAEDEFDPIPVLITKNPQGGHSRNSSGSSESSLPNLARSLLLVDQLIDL
# Chain of Serine/threonine-protein kinase Nek3 (Homo sapiens) (P51956 whole entry, the tested form may be a part): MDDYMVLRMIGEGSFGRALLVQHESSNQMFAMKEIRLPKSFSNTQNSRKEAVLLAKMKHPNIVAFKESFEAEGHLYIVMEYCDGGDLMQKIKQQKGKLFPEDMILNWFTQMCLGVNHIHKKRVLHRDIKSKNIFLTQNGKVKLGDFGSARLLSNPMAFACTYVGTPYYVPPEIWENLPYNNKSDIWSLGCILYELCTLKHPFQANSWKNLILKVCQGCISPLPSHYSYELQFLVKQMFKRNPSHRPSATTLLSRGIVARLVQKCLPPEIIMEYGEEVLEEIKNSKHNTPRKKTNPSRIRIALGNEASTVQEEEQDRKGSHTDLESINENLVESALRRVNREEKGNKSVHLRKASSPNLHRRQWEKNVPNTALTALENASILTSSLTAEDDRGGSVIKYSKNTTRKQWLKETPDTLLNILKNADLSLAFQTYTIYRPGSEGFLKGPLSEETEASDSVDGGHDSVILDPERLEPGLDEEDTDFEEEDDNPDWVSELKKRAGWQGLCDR
smiles,measurement,setting,value
COc1cc(OC)c(Cl)c(N2Cc3cnc(Nc4ccc(F)cc4)nc3N(C3CCN(C(=O)/C=C/CN(C)C)CC3)C2=O)c1Cl,Activity,[1],100%
same,Activity,[2],54%
same,Activity,[3],100%
same,Activity,[4],100%
same,Activity,[5],100%
same,Activity,[6],100%
same,Activity,[7],79%
same,Activity,[8],99%
same,Activity,[9],95%
same,Activity,[10],100%
same,Activity,[11],99%
same,Activity,[12],93%
same,Activity,[13],90%
same,Activity,[14],100%
same,Activity,[15],100%
same,Activity,[16],100%
same,Activity,[17],100%
same,Activity,[18],100%
same,Activity,[19],100%
same,Activity,[20],87%
same,Activity,[21],98%
